From ChEMBL document CHEMBL2062467, “Design, synthesis, antimicrobial, anti-inflammatory and analgesic activity of novel isoxazolyl pyrimido[4,5-b]quinolines and isoxazolyl chromeno[2,3-d]pyrimidin-4-ones” (2012)
≈ marks a conversion by molar mass, not a printed value.

Legend:
Type in all cases: functional
Bacillus subtilis = experiment: Antibacterial activity against Bacillus subtilis MTCC 441 after 24 hrs by broth dilution method; conditions: MTCC 441, 24 h
How it was run: (§1)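 Broth dilution MIC in autoclaved nutrient broth tubes. Test compound was dissolved in acetone, and 100 mg/mL (so in the source) was added to the first tube, then serially diluted across the tubes.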

[1] = test system: Lysinibacillus sphaericus; experiment: Antibacterial activity against Bacillus sphaericus MTCC 511 after 24 hrs by broth dilution method; conditions: MTCC 511, 24 h; how it was run: as §1
Staphylococcus aureus = experiment: Antibacterial activity against Staphylococcus aureus MTCC 96 after 24 hrs by broth dilution method; conditions: MTCC 96, 24 h; how it was run: as §1
Pseudomonas aeruginosa = experiment: Antibacterial activity against Pseudomonas aeruginosa MTCC 741 after 24 hrs by broth dilution method; conditions: MTCC 741, 24 h; how it was run: as §1
Klebsiella aerogenes = experiment: Antibacterial activity against Klebsiella aerogenes MTCC 39 after 24 hrs by broth dilution method; conditions: MTCC 39, 24 h; how it was run: as §1
[2] = test system: Chromobacterium violaceum; experiment: Antibacterial activity against Chromobacterium violaceum MTCC 2656 after 24 hrs by broth dilution method; conditions: MTCC 2656, 24 h; how it was run: as §1
Fusarium oxysporum = experiment: Antifungal activity against Fusarium oxysporum after 72 to 96 hrs by agar cup method
How it was run: (§2)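 Agar cup assay on potato dextrose agar. Plates were spread with 0.5 mL of a one-week-old fungal spore suspension, and 6 mm cups were bored into the agar. Different concentrations of compound in acetone were added to the cups. Acetone and clotrimazole served as controls. Plates were held at room temperature for 72–96 h.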

[3] = Antifungal activity against Verticillium dahliae after 72 to 96 hrs by agar cup method; how it was run: as §2
Alternaria solani = experiment: Antifungal activity against Alternaria solani after 72 to 96 hrs by agar cup method; how it was run: as §2
Rhizoctonia solani = experiment: Antifungal activity against Rhizoctonia solani after 72 to 96 hrs by agar cup method; how it was run: as §2
Colletotrichum truncatum = experiment: Antifungal activity against Colletotrichum capsici after 72 to 96 hrs by agar cup method; how it was run: as §2
Pythium aphanidermatum = experiment: Antifungal activity against Pythium aphanidermatum after 72 to 96 hrs by agar cup method; how it was run: as §2
Rattus norvegicus [4] = experiment: Analgesic activity in Albino rat assessed as reaction time at 10 mg/kg, po after 1 hr by Hot plate test
How it was run: (§3)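 Hot plate test of central analgesia in rats, six per group, with a vehicle control group and an Indomethacin group (10 mg/kg po). Test compounds were given orally at 10 mg/kg. Reaction time was read at 0, 1 and 2 h. Values are the mean of six, ± S.E., also expressed as % increase over basal. Statistics used ANOVA/LSD; Dunnett's test vs control (P < 0.05).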

Rattus norvegicus [5] = experiment: Analgesic activity in Albino rat assessed as reaction time at 10 mg/kg, po after 2 hrs by Hot plate test; how it was run: as §3

SMILES | MIC (Bacillus subtilis) [µg/mL] | MIC [1] [µg/mL] | MIC (Staphylococcus aureus) [µg/mL] | MIC (Pseudomonas aeruginosa) [µg/mL] | MIC (Klebsiella aerogenes) [µg/mL] | MIC [2] [µg/mL] | MIC (Fusarium oxysporum) [µg/mL] | MIC [3] [µg/mL] | MIC (Alternaria solani) [µg/mL] | MIC (Rhizoctonia solani) [µg/mL] | MIC (Colletotrichum truncatum) [µg/mL] | MIC (Pythium aphanidermatum) [µg/mL] | Time (Rattus norvegicus [4]) [s] | Time (Rattus norvegicus [5]) [s]
COc1ccc(/C=C/c2onc(C)c2N2CN=C3Oc4ccc(Br)cc4C=C3C2=O)cc1 | 12 (≈ 24.4 µM) | 10 (≈ 20.3 µM) | 8 (≈ 16.2 µM) | 15 (≈ 30.5 µM) | 13 (≈ 26.4 µM) | 10 (≈ 20.3 µM) | 18 (≈ 36.6 µM) | 14 (≈ 28.4 µM) | 12 (≈ 24.4 µM) | 14 (≈ 28.4 µM) | 12 (≈ 24.4 µM) | 20 (≈ 40.6 µM) | 18.8 | 22.6
COc1ccc2c(c1)c(CC(=O)O)c(C)n2C(=O)c1ccc(Cl)cc1 [INDOMETHACIN] |  |  |  |  |  |  |  |  |  |  |  |  | 21.8 | 22.4
Cc1ccc(/C=C/c2onc(C)c2-n2c(C)nc3nc4ccc(Cl)cc4cc3c2=O)cc1 | 12 (≈ 27.1 µM) | 11 (≈ 24.8 µM) | 10 (≈ 22.6 µM) | 10 (≈ 22.6 µM) | 14 (≈ 31.6 µM) | 12 (≈ 27.1 µM) | 10 (≈ 22.6 µM) | 11 (≈ 24.8 µM) | 13 (≈ 29.4 µM) | 12 (≈ 27.1 µM) | 14 (≈ 31.6 µM) | 10 (≈ 22.6 µM) | 20.8 | 22.3
Clc1ccccc1C(c1ccccc1)(c1ccccc1)n1ccnc1 [CLOTRIMAZOLE] |  |  |  |  |  |  | 28 (≈ 81.2 µM) | 26 (≈ 75.4 µM) | 22 (≈ 63.8 µM) | 25 (≈ 72.5 µM) | 20 (≈ 58 µM) | 30 (≈ 87 µM) |  | 
COc1ccc(/C=C/c2onc(C)c2-n2c(C)nc3nc4ccc(Cl)cc4cc3c2=O)cc1 | 12 (≈ 26.1 µM) | 10 (≈ 21.8 µM) | 13 (≈ 28.3 µM) | 14 (≈ 30.5 µM) | 11 (≈ 24 µM) | 14 (≈ 30.5 µM) | 11 (≈ 24 µM) | 13 (≈ 28.3 µM) | 12 (≈ 26.1 µM) | 14 (≈ 30.5 µM) | 16 (≈ 34.9 µM) | 17 (≈ 37 µM) | 25.1 | 22.6
Cc1noc(/C=C/c2ccccc2)c1-n1c(C)nc2nc3ccc(Cl)cc3cc2c1=O | 8 (≈ 18.7 µM) | 16 (≈ 37.3 µM) | 9 (≈ 21 µM) | 10 (≈ 23.3 µM) | 7 (≈ 16.3 µM) | 5 (≈ 11.7 µM) | 8 (≈ 18.7 µM) | 9 (≈ 21 µM) | 10 (≈ 23.3 µM) | 11 (≈ 25.6 µM) | 11 (≈ 25.6 µM) | 15 (≈ 35 µM) | 21.2 | 21.5
Cc1ccc(/C=C/c2onc(C)c2-n2c(C)nc3nc4ccccc4cc3c2=O)cc1 | 19 (≈ 46.5 µM) | 23 (≈ 56.3 µM) | 25 (≈ 61.2 µM) | 23 (≈ 56.3 µM) | 18 (≈ 44.1 µM) | 15 (≈ 36.7 µM) | 12 (≈ 29.4 µM) | 12 (≈ 29.4 µM) | 10 (≈ 24.5 µM) | 14 (≈ 34.3 µM) | 18 (≈ 44.1 µM) | 15 (≈ 36.7 µM) | 21.3 | 21.1
COc1ccc2c(c1)C=C1C(=O)N(c3c(C)noc3/C=C/c3ccccc3)CN=C1O2 | 18 (≈ 43.5 µM) | 12 (≈ 29 µM) | 22 (≈ 53.2 µM) | 24 (≈ 58.1 µM) | 17 (≈ 41.1 µM) | 18 (≈ 43.5 µM) | 12 (≈ 29 µM) | 20 (≈ 48.4 µM) | 18 (≈ 43.5 µM) | 12 (≈ 29 µM) | 17 (≈ 41.1 µM) | 23 (≈ 55.6 µM) | 21.3 | 13.4
Cc1noc(/C=C/c2ccccc2)c1-n1c(C)nc2nc3ccccc3cc2c1=O | 20 (≈ 50.7 µM) | 22 (≈ 55.8 µM) | 20 (≈ 50.7 µM) | 24 (≈ 60.8 µM) | 20 (≈ 50.7 µM) | 20 (≈ 50.7 µM) | 16 (≈ 40.6 µM) | 14 (≈ 35.5 µM) | 10 (≈ 25.4 µM) | 12 (≈ 30.4 µM) | 15 (≈ 38 µM) | 18 (≈ 45.6 µM) | 14.8 | 16.5
Cc1ccc2c(c1)C=C1C(=O)N(c3c(C)noc3/C=C/c3ccccc3)CN=C1O2 | 15 (≈ 37.7 µM) | 18 (≈ 45.3 µM) | 16 (≈ 40.3 µM) | 12 (≈ 30.2 µM) | 15 (≈ 37.7 µM) | 18 (≈ 45.3 µM) | 20 (≈ 50.3 µM) | 22 (≈ 55.4 µM) | 20 (≈ 50.3 µM) | 24 (≈ 60.4 µM) | 18 (≈ 45.3 µM) | 22 (≈ 55.4 µM) | 21.2 | 21.5
Cc1ccc(/C=C/c2onc(C)c2N2CN=C3Oc4ccc(Cl)cc4C=C3C2=O)cc1 | 14 (≈ 32.4 µM) | 16 (≈ 37 µM) | 15 (≈ 34.7 µM) | 11 (≈ 25.5 µM) | 18 (≈ 41.7 µM) | 18 (≈ 41.7 µM) | 9 (≈ 20.8 µM) | 10 (≈ 23.2 µM) | 8 (≈ 18.5 µM) | 11 (≈ 25.5 µM) | 12 (≈ 27.8 µM) | 9 (≈ 20.8 µM) | 19.1 | 24.7
Cc1noc(/C=C/c2ccccc2)c1N1CN=C2Oc3c(Cl)cc(Cl)cc3C=C2C1=O | 15 (≈ 33.2 µM) | 14 (≈ 31 µM) | 16 (≈ 35.4 µM) | 15 (≈ 33.2 µM) | 17 (≈ 37.6 µM) | 16 (≈ 35.4 µM) | 16 (≈ 35.4 µM) | 18 (≈ 39.8 µM) | 14 (≈ 31 µM) | 15 (≈ 33.2 µM) | 16 (≈ 35.4 µM) | 22 (≈ 48.6 µM) | 28.3 | 21.9
COc1ccc(/C=C/c2onc(C)c2-n2c(C)nc3nc4ccccc4cc3c2=O)cc1 | 18 (≈ 42.4 µM) | 22 (≈ 51.8 µM) | 25 (≈ 58.9 µM) | 22 (≈ 51.8 µM) | 20 (≈ 47.1 µM) | 16 (≈ 37.7 µM) | 10 (≈ 23.6 µM) | 14 (≈ 33 µM) | 16 (≈ 37.7 µM) | 14 (≈ 33 µM) | 16 (≈ 37.7 µM) | 18 (≈ 42.4 µM) | 21.7 | 21.4
O=C(O)c1cn(C2CC2)c2cc(N3CCNCC3)c(F)cc2c1=O [CIPROFLOXACIN] | 20 (≈ 60.4 µM) | 24 (≈ 72.4 µM) | 28 (≈ 84.5 µM) |  | 22 (≈ 66.4 µM) | 20 (≈ 60.4 µM) |  |  |  |  |  |  |  | 
Cc1noc(/C=C/c2ccccc2)c1N1CN=C2Oc3c(Br)cc(Br)cc3C=C2C1=O | 9 (≈ 16.6 µM) | 7 (≈ 12.9 µM) | 8 (≈ 14.8 µM) | 6 (≈ 11.1 µM) | 5 (≈ 9.24 µM) | 8 (≈ 14.8 µM) | 9 (≈ 16.6 µM) | 8 (≈ 14.8 µM) | 7 (≈ 12.9 µM) | 6 (≈ 11.1 µM) | 10 (≈ 18.5 µM) | 8 (≈ 14.8 µM) | 23.3 | 23.4
Cc1noc(/C=C/c2ccccc2)c1N1CN=C2Oc3ccccc3C=C2C1=O | 18 (≈ 46.9 µM) | 12 (≈ 31.3 µM) | 16 (≈ 41.7 µM) | 14 (≈ 36.5 µM) | 18 (≈ 46.9 µM) | 18 (≈ 46.9 µM) | 16 (≈ 41.7 µM) | 18 (≈ 46.9 µM) | 20 (≈ 52.2 µM) | 12 (≈ 31.3 µM) | 20 (≈ 52.2 µM) | 18 (≈ 46.9 µM) | 17.7 | 15.7
